According to ChEMBL document CHEMBL1136016, “Synthesis, biological activity, and molecular modeling investigation of new pyrazolo[4,3-e]-1,2,4-triazolo[1,5-c]pyrimidine derivatives as human A(3) adenosine receptor antagonists” (J Med Chem, 2002):

Experiments:
[1] = biological target: Adenosine receptors; A2b & A3 (Homo sapiens) (UniProt P29275+P0DMS8); experiment: Selectivity ratio (h2B/hA3); assay type: protein assay
[2] = biological target: T1, Adenosine receptor A2b (Homo sapiens, UniProt P29275); experiment: Displacement of [3H]DPCPX from human Adenosine A2B receptor expressed in HEK293 cells; range 76-98; assay type: cell-based
T1 sequence (P29275 whole entry): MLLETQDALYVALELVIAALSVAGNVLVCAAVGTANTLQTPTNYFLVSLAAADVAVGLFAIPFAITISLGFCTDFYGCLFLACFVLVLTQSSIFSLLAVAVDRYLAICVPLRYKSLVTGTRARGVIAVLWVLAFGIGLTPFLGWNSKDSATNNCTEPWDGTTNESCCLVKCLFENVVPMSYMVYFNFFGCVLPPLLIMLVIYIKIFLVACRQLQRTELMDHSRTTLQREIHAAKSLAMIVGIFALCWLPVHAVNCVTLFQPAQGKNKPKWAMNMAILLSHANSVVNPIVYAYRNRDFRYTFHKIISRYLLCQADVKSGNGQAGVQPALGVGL
Method in brief: (§1)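 HEK-293 membranes expressing the human receptor were incubated 60 min at 25 °C. Six to eight test concentrations were used. Nonspecific binding was set with NECA. n = 3-6.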

[3] = biological target: T2, Adenosine receptor A2a (Homo sapiens, UniProt P29274); experiment: Displacement of [3H]SCH-58261 from human Adenosine A2A receptor expressed in HEK293 cells; range 91-137; assay type: cell-based
[4] = biological target: T3, Adenosine receptor A3 (Homo sapiens, UniProt P0DMS8); experiment: Displacement of [3H]MRE3008-F20 from human Adenosine A3 receptor expressed in HEK cells; range 0.37-0.50; assay type: cell-based, HEK293
T3 sequence (P0DMS8 whole entry): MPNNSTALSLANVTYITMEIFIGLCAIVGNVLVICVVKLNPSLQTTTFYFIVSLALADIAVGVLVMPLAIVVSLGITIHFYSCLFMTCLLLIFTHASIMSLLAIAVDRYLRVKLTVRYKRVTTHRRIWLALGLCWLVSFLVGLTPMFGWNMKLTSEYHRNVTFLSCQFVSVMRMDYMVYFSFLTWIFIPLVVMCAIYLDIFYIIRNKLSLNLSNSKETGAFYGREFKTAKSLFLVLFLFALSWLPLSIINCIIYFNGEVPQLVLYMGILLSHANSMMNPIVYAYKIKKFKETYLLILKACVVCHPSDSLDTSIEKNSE

[5] = biological target: T4, Adenosine receptor A1 (Homo sapiens, UniProt P30542); experiment: Displacement of [3H]-DPCPX from human Adenosine A1 receptor expressed in CHO cells; range 240-368; assay type: cell-based
T4 sequence (P30542 whole entry): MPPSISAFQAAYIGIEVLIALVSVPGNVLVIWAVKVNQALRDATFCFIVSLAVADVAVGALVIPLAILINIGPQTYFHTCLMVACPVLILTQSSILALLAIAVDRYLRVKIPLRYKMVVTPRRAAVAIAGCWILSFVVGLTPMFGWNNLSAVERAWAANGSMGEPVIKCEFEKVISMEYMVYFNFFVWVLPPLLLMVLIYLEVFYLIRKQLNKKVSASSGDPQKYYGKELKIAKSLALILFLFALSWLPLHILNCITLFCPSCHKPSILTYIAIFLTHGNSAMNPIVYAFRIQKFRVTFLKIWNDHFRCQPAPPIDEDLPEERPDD

[6] = biological target: Adenosine receptors; A1 & A3 (Homo sapiens) (UniProt P30542+P0DMS8); experiment: Selectivity ratio (hA1/hA3); assay type: protein assay
[7] = biological target: T1, Adenosine receptor A2b; experiment: Displacement of [3H]DPCPX from human Adenosine A2B receptor expressed in HEK293 cells; range 211-287; assay type: cell-based
Method in brief: (§2)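 Membranes from HEK-293 cells with human recombinant A2B receptor. Incubation 60 min at 25 °C in 50 mM Tris HCl, 10 mM MgCl2, 1 mM EDTA, 0.1 mM benzamidine, pH 7.4, with 2 IU/mL adenosine deaminase and 40 nM [3H]DPCPX. At least six to eight test concentrations. Nonspecific binding defined with NECA. n = 3-6.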

[8] = biological target: T2, Adenosine receptor A2a; experiment: Displacement of [3H]SCH-58261 from human Adenosine A2A receptor expressed in HEK293 cells; range 48-78; assay type: cell-based
[9] = biological target: T4, Adenosine receptor A1; experiment: Displacement of [3H]DPCPX from human Adenosine A1 receptor expressed in CHO cells; range 509-712; assay type: cell-based
Method in brief: (§3)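 Human recombinant A1 receptor in CHO cell membranes, resuspended in 50 mM Tris HCl pH 7.4. Displacement run 120 min at 25 °C with 1 nM [3H]DPCPX, 50 µg protein per assay, and at least six to eight test concentrations. Nonspecific binding defined with CHA. Bound and free separated on glass-fiber filters; filter radioactivity counted. n = 3-6.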

[10] = biological target: T3, Adenosine receptor A3; experiment: Displacement of [3H]MRE3008-F20 binding at human Adenosine A3 receptor expressed in HEK cells; range 0.77-0.97; assay type: cell-based, HEK293
[11] = biological target: T3, Adenosine receptor A3; experiment: Inhibition of IB-MECA agonist-mediated cAMP production in CHO cell membranes expressing human Adenosine A3 receptor; range 2.7-6.6; assay type: functional, cell-based
Method in brief: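 Human A3-CHO membranes (in 50 mM Tris HCl, 10 mM MgCl2, 1 mM EDTA, pH 7.4) were preincubated for 10 min at 37 °C with 5 µM GTP, 0.5 mM Ro 20-1724 and 2.0 IU/mL adenosine deaminase. IB-MECA (100 nM) or antagonist was then added with 1 mM ATP and forskolin for 10 min. The reaction was stopped by 2 min boiling. cAMP was measured by [3H]cAMP competitive protein binding using beef adrenal binding protein, 150 min at 4 °C.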

[12] = biological target: T1, Adenosine receptor A2b; experiment: Displacement of [3H]DPCPX from human Adenosine A2B receptor expressed in HEK293 cells; range 152-216; assay type: cell-based
Method in brief: (§4)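 Competition binding on membranes of HEK-293 cells carrying recombinant human A2B receptor. Incubation 60 min at 25 °C in 50 mM Tris HCl pH 7.4 with 10 mM MgCl2, 1 mM EDTA, 0.1 mM benzamidine and 2 IU/mL adenosine deaminase. Radioligand 40 nM [3H]DPCPX, at least six to eight test concentrations. NECA defined nonspecific binding. Bound ligand separated on glass-fibre filters and counted; n = 3-6.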

[13] = biological target: T3, Adenosine receptor A3; experiment: Displacement of [3H]MRE3008-F20 from human Adenosine A3 receptor expressed in HEK cells; range 0.39-0.54; assay type: cell-based, HEK293
[14] = biological target: T4, Adenosine receptor A1; experiment: Displacement of [3H]DPCPX from human Adenosine A1 receptor expressed in CHO cells; range 512-698; assay type: cell-based
Method in brief: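 Competition binding on membranes of CHO cells stably expressing human A1 receptor, resuspended in 50 mM Tris HCl pH 7.4. Incubation 120 min at 25 °C with 1 nM [3H]DPCPX, 50 µg protein per assay and at least six to eight test concentrations. CHA defined nonspecific binding. Bound ligand separated on glass-fibre filters and counted; n = 3-6.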

[15] = biological target: T2, Adenosine receptor A2a; experiment: Displacement of [3H]SCH-58261 from human Adenosine A2A receptor expressed in HEK293 cells; range 83-120; assay type: cell-based
[16] = biological target: T2, Adenosine receptor A2a; experiment: Displacement of [3H]SCH-58261 from human Adenosine A2A receptor expressed in HEK293 cells; range 511-648; assay type: cell-based
[17] = biological target: T3, Adenosine receptor A3; experiment: biochemical
[18] = biological target: T1, Adenosine receptor A2b; experiment: Displacement of [3H]DPCPX from human Adenosine A2B receptor expressed in HEK293 cells; range 37-63; assay type: cell-based; method in brief: as §1
[19] = biological target: T4, Adenosine receptor A1; experiment: Displacement of [3H]DPCPX from human Adenosine A1 receptor expressed in CHO cells; range 724-889; assay type: cell-based; method in brief: as §3
[20] = biological target: T2, Adenosine receptor A2a; experiment: Displacement of [3H]SCH-58261 from human Adenosine A2A receptor expressed in HEK293 cells; range 40-96; assay type: cell-based
[21] = biological target: T1, Adenosine receptor A2b; experiment: Displacement of [3H]-DPCPX from human Adenosine A2B receptor expressed in HEK293 cells; range 206-282; assay type: cell-based; method in brief: as §4
[22] = biological target: T3, Adenosine receptor A3; experiment: Displacement of [3H]MRE3008-F20 from human Adenosine A3 receptor expressed in HEK cells; range 0.10-0.18; assay type: cell-based, HEK293
[23] = biological target: T2, Adenosine receptor A2a; experiment: Displacement of [3H]SCH-58261 from human Adenosine A2A receptor expressed in HEK293 cells; range 240-388; assay type: cell-based
[24] = biological target: T3, Adenosine receptor A3; experiment: biochemical; remark: listed apart in the source
[25] = biological target: T4, Adenosine receptor A1; experiment: Displacement of [3H]DPCPX from human Adenosine A1 receptor expressed in CHO cells; assay type: cell-based; method in brief: as §3
[26] = biological target: T1, Adenosine receptor A2b; experiment: Displacement of [3H]DPCPX binding at human Adenosine A2B receptor expressed in HEK293 cells; assay type: cell-based; method in brief: as §2

T2 sequence (P29274 whole entry): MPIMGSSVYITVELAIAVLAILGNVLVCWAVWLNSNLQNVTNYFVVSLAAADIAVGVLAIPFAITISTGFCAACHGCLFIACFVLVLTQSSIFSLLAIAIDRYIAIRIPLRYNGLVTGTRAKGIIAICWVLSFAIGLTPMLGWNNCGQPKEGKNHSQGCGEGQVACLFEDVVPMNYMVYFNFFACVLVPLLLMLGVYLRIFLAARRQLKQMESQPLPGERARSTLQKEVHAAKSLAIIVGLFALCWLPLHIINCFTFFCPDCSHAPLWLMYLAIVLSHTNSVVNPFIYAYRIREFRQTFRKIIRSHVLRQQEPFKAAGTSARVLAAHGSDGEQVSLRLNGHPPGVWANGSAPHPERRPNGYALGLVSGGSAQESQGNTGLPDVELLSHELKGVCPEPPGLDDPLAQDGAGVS

## CCCCn1cc2c(nc(NC(=O)Nc3ccc(Cl)cc3)n3nc(-c4ccco4)nc23)n1
[1]
  Ratio: 202
[2]
  Ki: 87 nM
[3]
  Ki: 111 nM
[4]
  Ki: 0.43 nM
[5]
  Ki: 300 nM
[6]
  Ratio: 698

## CCn1cc2c(nc(NC(=O)Nc3ccc(F)cc3)n3nc(-c4ccco4)nc23)n1
[1]
  Ratio: 286
[7]
  Ki: 246 nM
[8]
  Ki: 60 nM
[9]
  Ki: 602 nM
[10]
  Ki: 0.86 nM
[6]
  Ratio: 700

## Cn1cc2c(nc(NC(=O)Nc3ccc(Br)cc3)n3nc(-c4ccco4)nc23)n1
[11]
  IC50: 4.2 nM
[12]
  Ki: 181 nM
[1]
  Ratio: 393
[13]
  Ki: 0.46 nM
[14]
  Ki: 600 nM
[15]
  Ki: 100 nM
[6]
  Ratio: 1300

## CCn1cc2c(nc(NC(=O)Nc3ccc4c(c3)OCO4)n3nc(-c4ccco4)nc23)n1
[1]
  Ratio: 178
[16]
  Ki: 576 nM
[17]
  Ki: 0.27 nM
[18]
  Ki: 48 nM
[6]
  Ratio: 2970
[19]
  Ki: 802 nM

## CCCn1cc2c(nc(NC(=O)Nc3ccccc3)n3nc(-c4ccco4)nc23)n1
[20]
  Ki: 62 nM
[21]
  Ki: 241 nM
[1]
  Ratio: 1610
[22]
  Ki: 0.15 nM
[6]
  Ratio: 1170

## CCCn1cc2c(nc(NC(=O)Nc3ccc(S(=O)(=O)O)cc3)n3nc(-c4ccco4)nc23)n1
[23]
  Ki: 305 nM
[1]
  Ratio: > 333
[24]
  Ki: 30 nM
[6]
  Ratio: > 333
[25]
  Ki: > 10000 nM
[26]
  Ki: > 10000 nM
